Out of some 330,000 compounds screened, about 220 (0.067%) were called active.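 How the source made its calls: active means response, share of CD8 T cells binding vesicles, and their 90th percentile fluorescence all below set limits (cut at about 80% in these data, passing the limit was not always enough); inactive means the rest, inconclusive results apart.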 The sample as a whole holds a higher share of actives than the screen did.
Assay: modulators of CD8 T cell-vesicle binding, primary screen, mouse 2C CD8+ T cells, flow cytometry (AID 2052);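 on double positive events: binding gate set so that unloaded-vesicle control wells show 10% double positive cells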;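 on response (vesicle binding): values below 100% mean blocked vesicle binding to the CD8+ T cells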
Details: 2C CD8+ T cell-vesicle binding, at 7 µM, stronger effect = lower value; double positive events: measured here: CD8+ vesicle-bound cell fraction
How it was run: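 material = purified 2C TCR transgenic mouse naive CD8+ T cells | controls = Unloaded micro-vesicles (low), QL9 vesicles with 0.7% DMSO (high) | detection = cytometric PE anti-B7-1 and Alexa647 anti-CD8 signals after 1% paraformaldehyde fixation | incubation = binding step 1.5 h, 37 °C, antibody labelling 20 min, ice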

| SMILES | double positive events | response (vesicle binding) |
| --- | --- | --- |
| Cc1cccc(C(=O)NCc2nnc(SC(C)C(=O)Nc3nnc(C)s3)n2C)c1 (centres undefined) | 13.6% | 258% (inactive) |
| CCOc1ccc(NC(=O)CC2C(=O)N(c3ccccc3)C(=O)N2CCOC)cc1 (centres undefined) | 22.1% | 526% (inactive) |
| CC(C)(C)c1cc(P(=O)(c2ccccc2)c2ccccc2)ccc1O | 28.1% | 82.3% (inactive) |
| Cc1sc2ncnc(N3CCC(C(=O)NNC(=O)c4ccc(F)cc4)CC3)c2c1C | 64.9% | 227% (inactive) |
| Cc1ccc(NC(=O)CN(C)S(=O)(=O)c2cnc[nH]2)cc1C | 18.7% | 261% (inactive) |
| Cc1sc2ncnc(SCC(=O)Nc3ccc(CN4CCCC4)cc3)c2c1C | 35.3% | 104% (inactive) |
| CN(C)C(CNC(=O)c1ccc(OCc2cn3ccccc3n2)cc1)c1ccco1 (centres undefined) | 23.9% | 416% (inactive) |
| Cc1nc2ccc(C(=O)N(C)CC3CCCN(CCc4ccc(Cl)cc4)C3)cc2[nH]1 (centres undefined) | 20.7% | 442% (inactive) |
| CCCCOc1ccc(NC(=O)CSCC(=O)OCC)cc1 | 29.6% | 186% (inactive) |
| O=C(NCc1ccncc1)C1CCCN(S(=O)(=O)c2ccc(Br)cc2)C1 (centres undefined) | 50.3% | 342% (inactive) |
| O=C1C=C(c2cccc(Br)c2)C[C@@H](c2ccc(F)cc2)C1 | 26% | 405% (inactive) |
| O=C(NCc1cccnc1)c1ccccc1NC(=O)c1c(F)cccc1F | 21.9% | 104% (inactive) |
| O=C(CSc1nc2ccccc2c(=O)n1-c1ccccc1F)N1CCOCC1 | 37.3% | 244% (inactive) |
| CSc1nnc(SCc2nc3sc(C(=O)O)c(C)c3c(=O)[nH]2)s1 | 37.4% | 501% (inactive) |
| CCSc1nnc(SCC(=O)NNC(=O)c2ccccc2F)s1 | 59.2% | 194% (inactive) |
| O=C(c1ccc2c(c1)OCO2)N1CCN(C(=O)c2ccco2)CC1 | 35.9% | 148% (inactive) |
| COc1ccc(CCNC(=O)CN(c2ccccc2)S(C)(=O)=O)cc1OC | 42.8% | 345% (inactive) |
| Cc1cc(C)c(S(=O)(=O)c2cc(F)ccc2C)c(=O)[nH]1 | 44.2% | 185% (inactive) |
| CSc1sc(C(=O)NNC(=O)c2ccc(Cl)cc2)c2c1C=CCC2 | 57.7% | 168% (inactive) |
| COC(=O)[C@@H]1CC(O)CN1C(=O)C12CC3CC(CC(C3)C1)C2 (some centres undefined) | 52.2% | 228% (inactive) |
| NC(=O)C[C@@H]1NC(=O)CNC(=O)c2cc([N+](=O)[O-])cc(I)c2NCCC(C(N)=O)NC1=O (some centres undefined) | 24.2% | 474% (inactive) |

| SMILES | double positive events | response (vesicle binding) |
| --- | --- | --- |
| Cn1nnc(NC(=S)NC(=O)c2ccccc2)n1 | 30.5% | 556% (inactive) |
| CCc1ccc(CNC(=O)C2CCN(c3nnc(C)c4c(C)n(-c5ccc(C)cc5)nc34)CC2)cc1 | 10.5% | 623% (inactive) |
| Cc1cc(Cl)ccc1C(=O)C1CCCN(C(=O)CCN2CCCO2)C1 (centres undefined) | 23.8% | 257% (inactive) |
| O=C(NC1CCCC1)C(c1c(F)cccc1Cl)N(C(=O)c1csnn1)C1CC1 (centres undefined) | 17.4% | 421% (inactive) |
| CCOc1ccc(S(=O)(=O)NCc2ccc3c(c2)OCO3)cc1C | 23.9% | 381% (inactive) |
| CCc1ccc(-n2c(SCc3cc(=O)n4cc(Br)ccc4n3)nc3[nH]ncc3c2=O)cc1 | 30.8% | 314% (inactive) |
| Cc1cc(C)n(C(=O)c2ccc(C)c(S(=O)(=O)N3CCOCC3)c2)n1 | 54% | 212% (inactive) |
| O=C(O)c1[nH]c2ccccc2c1C(c1cccc(O)c1)c1c(C(=O)O)[nH]c2ccccc12 | 36.2% | 361% (inactive) |
| COc1ccccc1S(=O)(=O)NCc1ccc(C(=O)N(C)Cc2ccc(F)cc2)cc1 | 31.2% | 557% (inactive) |
| COc1ccccc1CNC(=O)c1ccc(N(C)S(=O)(=O)c2ccc(C)cc2)cc1 | 2% | 94% (inactive) |
| COc1ccc(N(CC(=O)Nc2ccc(C)cc2C)S(=O)(=O)c2ccccc2[N+](=O)[O-])c(OC)c1 | 61.2% | 182% (inactive) |
| Cc1c(Cl)cccc1NC(=S)NCC(O)c1ccccc1 (centres undefined) | 56.7% | 132% (inactive) |
| Cc1ccc(-n2nc3c(c2NC(=O)CCC2CCCCC2)CS(=O)C3)cc1 (centres undefined) | 41.6% | 834% (inactive) |
| CCc1nc2ccccc2c(C(=O)OC2CCCCC2=O)c1C (centres undefined) | 48.4% | 288% (inactive) |
| COc1ccc(CCNC(=O)c2ccccc2OCc2ccccc2)cc1 | 12.3% | 205% (inactive) |
| CCOc1ccc2[nH]c(=O)c(CN(Cc3nnnn3CCc3ccccc3)CC3CCCO3)cc2c1 (centres undefined) | 50.9% | 238% (inactive) |
| COC(=O)C1=CO[C@@H](O[C@@H]2O[C@H](CO)[C@@H](O)[C@H](O)[C@H]2O)C2C1C[C@H](O)[C@@H]2C (some centres undefined) | 33.1% | 220% (inactive) |
| Cc1ccc(C(=O)NC2CCCC(C)C2C)cc1S(=O)(=O)N1CCCCC1 (centres undefined) | 56.1% | 659% (inactive) |
| Cc1cc(C(=O)N2CCN(c3ccccn3)CC2)c(C)o1 | 21% | 214% (inactive) |
| CCOC(=O)c1ccccc1NC(=S)N1CCC(C(N)=O)CC1 | 33.7% | 285% (inactive) |
| COC(=O)c1ccc(C2NC(=O)NC(C)=C2C(=O)N(C)C)cc1 (centres undefined) | 31.3% | 393% (inactive) |

| SMILES | double positive events | response (vesicle binding) |
| --- | --- | --- |
| Cc1c(Br)c([N+](=O)[O-])nn1CC(=O)N1CCN(Cc2ccccc2)CC1 | 63% | 210% (inactive) |
| Cn1ccc(=NC=C(C#N)C#N)c2ccccc21 | 46.1% | 136% (inactive) |
| Cc1cccc(C(=O)N2CCCC(Nc3ccc(C(C)C)cc3)C2)n1 (centres undefined) | 11.9% | 567% (inactive) |
| O=C(CSc1ccc(-c2ccccn2)nn1)Nc1ccccc1 | 12.5% | 157% (inactive) |
| O=C(NCc1ccc2c(c1)OCO2)c1cc(F)c(F)cc1Cl | 11.4% | 338% (inactive) |
| CCCc1c(C(=O)Nc2ccc(F)cc2)cnn1-c1ccccc1 | 19.3% | 479% (inactive) |
| CC1CCN(c2ccc(S(=O)(=O)Nc3cc(C(=O)O)cc(C(=O)O)c3)cc2[N+](=O)[O-])CC1 | 24.9% | 234% (inactive) |
| COc1ccccc1C(=O)NC(CCSC)C(=O)NNC(=O)c1csc(N2CCOCC2)n1 (centres undefined) | 27.1% | 242% (inactive) |
| CCc1cccc2c3c([nH]c12)C(CC)(CC(=O)O)OCC3 (centres undefined) | 14.8% | 487% (inactive) |
| Cc1ccc(-c2csc(NC(=O)C3=COCCO3)n2)cc1C | 20.8% | 138% (inactive) |
| COc1cccc(C(=O)NNC(=O)/C=C/c2ccccc2)c1 | 61.7% | 433% (inactive) |
| COc1cc(N)c(Cl)cc1C(=O)OCC(=O)c1ccc2c(c1)NC(=O)CO2 | 29.1% | 484% (inactive) |
| Cc1c(NC(=O)CN2C(=O)C(=O)N(Cc3ccccc3)C2=O)c(=O)n(-c2ccccc2)n1C | 54.7% | 606% (inactive) |
| CC(=O)N1CCc2cc(S(=O)(=O)NC3CCCCC3)ccc21 | 27% | 222% (inactive) |
| CC(=O)c1cccc(NC(=O)CN2C(=O)c3cccnc3Oc3ccc(Cl)cc32)c1 | 54.8% | 668% (inactive) |
| O=C(NN1C(=O)C2C3C=CC(C3)C2C1=O)c1ccco1 (centres undefined) | 43% | 570% (inactive) |
| CCN(CC(=O)Nc1c(F)cccc1F)C(=O)CN1c2cccc3cccc(c23)S1(=O)=O | 43.4% | 247% (inactive) |
| O=C(c1ccccc1)c1ccc2nc(N3CCCCC3)c3nncn3c2c1 | 4.3% | 87.7% (inactive) |
| Cn1nnnc1NCc1ccc(Cl)c(Cl)c1 | 43.7% | 445% (inactive) |
| CCOc1cc(C2C(C(=O)OC(C)C)=C(C)NC3=C2C(=O)CCC3)cc([N+](=O)[O-])c1O (centres undefined) | 47.9% | 162% (inactive) |
| CC1(C)CC(=O)C=C(N2CCOCC2)C1 | 19.8% | 266% (inactive) |

| SMILES | double positive events | response (vesicle binding) |
| --- | --- | --- |
| CC1=C(C(N)=O)C(c2sccc2C)n2nnnc2N1 (centres undefined) | 23.4% | 292% (inactive) |
| COc1ccccc1C(=O)Nc1ccnn1C1CCN(C(=O)C(C)(C)C)CC1 | 51.4% | 266% (inactive) |
| C1=C(N2CCOCC2)/C(=C/c2nc3ccccc3[nH]2)CC1 | 33.6% | 242% (inactive) |
| Cc1c(OC(C)C(=O)NCC2CCC(C(=O)O)CC2)ccc2c1oc(=O)c1ccccc12 (centres undefined) | 55.9% | 184% (inactive) |
| CCc1nnc(NC(=O)CSc2nc(SC)ns2)s1 | 35.8% | 236% (inactive) |
| OC(CNCc1ccc(Cl)c(Cl)c1)c1ccccc1 (centres undefined) | 58.3% | 66.1% (inactive) |
| O=C(CCc1nnc2ccc(NCc3ccco3)nn12)Nc1cc(F)ccc1F | 36.4% | 186% (inactive) |
| COc1cc(/C=C/C(=O)N2CCc3ccccc3C2)cc(OC)c1OC | 39.9% | 216% (inactive) |
| NC(=O)COc1ccc(C23CC4CC(CC(C4)C2)C3)cc1 | 52.9% | 159% (inactive) |
| CC1=C(C(=O)OC2CCCCC2)C(c2ccccc2F)NC(=O)N1 (centres undefined) | 33.6% | 167% (inactive) |
| CCCCCCCC(=O)OC(CN1CCCCCC1)CN1CCCC1=O (centres undefined) | 16.5% | 372% (inactive) |
| O=C1C(=O)N(CCN2CCOCC2)C(c2cccc(Cl)c2)/C1=C(/O)c1ccc2c(c1)OCO2 (centres undefined) | 10.1% | 653% (inactive) |
| CCCn1nnnc1NCc1ccc(OC)cc1 | 56.3% | 308% (inactive) |
| NC(=O)Nc1ccccc1C(=O)NCCc1ccccc1 | 0% | 0% (active) |
| COc1ccc(C2=Nn3c(nnc3-c3ccccc3OC)SC2)cc1OC1CCCC1 | 2.5% | 196% (inactive) |
| CC(=O)c1ccc(N2CCN(CC(=O)Nc3ccccc3N3CCOCC3)CC2)cc1 | 42.5% | 203% (inactive) |
| COc1ccc(NC(C(=O)Nc2cccc(C(C)=O)c2)c2ccccc2)cc1 (centres undefined) | 36% | 198% (inactive) |
| O=C(NCc1ccc2c(c1)OCO2)c1cc2c(s1)CS(=O)(=O)C2 | 37.5% | 576% (inactive) |
| CC1C(c2ccccc2)=[N+]([O-])C2(CCCC2)N1O (centres undefined) | 34.2% | 259% (inactive) |

— PubChem BioAssay AID2052 (NMMLSC, 2009)
